Most compounds without a hit are left out; they make up all but 3.9% or so of the library.
ANO1 block: blocks the mouse calcium-activated chloride channel TMEM16A. Q8BHY3. HEK293 TMEM16A/YFP iodide influx fluorescence, ionomycin. normalized B-score (activity score, 25-100; higher = stronger inhibition) at 10 µM. actives 1.2% (n = 310,000). AID 588511;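 active = ratio plate-corrected score three or more library SD toward inhibition, starting fluorescence score within five deviations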;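 note: score derived from kinetic fluorescence span divided by baseline fluorescence per well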
TAAR1 ag: human TAAR1 agonism | activation, % at 3 µM | AID 624467 | Q96RJ0 | CHO RD-HGA16 TAAR1, Fluo-8 calcium fluorescence; vehicle wells 0%, saturating PEA agonist 100% | actives 0.99% (n = 360,000);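 active = activation above the mean activation of all test compounds in the run plus 3 SD, cut at about 38% in these data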
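Assay system: CHO-derived RD-HGA16 cells with stable Gα16 and human TAAR1; timing: 17-24 h seeding, 75 min 37 °C dye, 30 min RT; read-out: % activation from peak over basal fluorescence ratio, DMSO-to-PEA scaled; measured by: kinetic Fluo-8 calcium fluorescence; benchmarks: low control DMSO, high control PEA (EC100); doses: 3 µM single concentration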
TMEM16A act: mouse TMEM16A channel activation, primary screen; AID 623877; Q8BHY3; actives 0.3% (n = 340,000); HEK293 TMEM16A/YFP-H148Q/I152L, iodide quench fluorescence; active compounds read low; B-score at 10 µM;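 active = fluorescence-ratio B-score plate-corrected deviation score at least 3 library SD below zero, with starting fluorescence score within 5 deviations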;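 note: channel opened by trigger with iodide after compound preincubation; score built on the fluorescence ratio of max minus min over baseline; more negative score means more quench and so TMEM16A activation or potentiation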
CRFBP-R2 agonist: CRF-BP/CRF-R2 complex agonism | HEK293 CRF-R2/CRF-BP, calcium dye fluorescence (FLIPR); percent of saturating CRF peptide response | activation, % at 13.2 µM | actives 0.46% (n = 350,000);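 active = activation of at least 50%, plus an integration ratio under a set limit after plate pattern correction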
TAAR1 antag: antagonists of human TAAR1 | Q96RJ0 | CHO RD-HGA16 TAAR1, Fluo-8 calcium fluorescence, antagonist | inhibition, % at 3 µM | actives 1.5% (n = 360,000) | AID 624466;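 active = inhibition above a per-plate cutoff, the mean inhibition of test compounds on that plate plus 3 SD, cut at about 49% in these data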
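Assay system: CHO-derived RD-HGA16 cells stably expressing human TAAR1 plus Gα16. Timing: 140 s kinetic read after compound, 140 s after agonist. Technique: kinetic Fluo-8 calcium fluorescence measurement. Measure: % inhibition of agonist calcium response.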
CRFBP-R2 block: CRF-BP/CRF-R2 complex antagonism | actives 0.59% (n = 350,000) | HEK293 CRF-R2/CRF-BP, CRF-induced calcium fluorescence | AID 588475 | inhibition, % at 11.8 µM;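 active = inhibition of the ligand-induced calcium signal above about 50% at the single tested concentration, limit read from the data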
Hits are given with their value; - = inactive; . = not tested or not shown.

SMILES	ANO1 block	TAAR1 ag	TMEM16A act	CRFBP-R2 agonist	TAAR1 antag	CRFBP-R2 block
COc1ccc(-c2nc(CSCC(=O)N3CCC(C(N)=O)CC3)c(C)o2)cc1OC	-	-	-	-	-	-
COc1ccccc1-n1cnnc1SCC(=O)NCc1cccs1	-	-	-	-	-	82
COc1cc(/C=C2\C(=N)N3N=C(N4CCOCC4)SC3=NC2=O)ccc1OC(=O)c1ccccc1	100	-	-	-	-	-
CCN1C/C(=C/c2ccc(N3CCOCC3)cc2)C(=O)/C(=C/c2ccc(N3CCOCC3)cc2)C1	-	-	-	114	-	-
O=C1C2CCCCC2C(=O)N1Cc1ccccc1 (configuration not stated)	-	-	-	-	-	-
COc1ccccc1-c1ccc(/C=C2/C=C(C)OC2=O)o1	-	-	-	-	-	-
CSCCC(NC(=O)COc1ccccc1)C(=O)N(C)CC(=O)Nc1ccc(Cl)cc1 (configuration not stated)	.	-	-	-	-	-
COc1ccc(CCNC(=O)c2ccc3c(c2)N(Cc2ccc(F)cc2)CCS3)cc1OC	-	-	-	-	59.4	-
COc1ccc(F)cc1-c1cc(NC=O)c2ncc(-c3cc(OC)c(OC)c(OC)c3)n2c1	.	48	.	.	77	.
COc1cc(C(C)=O)ccc1OCC(=O)Nc1cc(C)on1	.	-	-	-	-	-
CCOC(=O)/C(=N\Nc1ccc(C(C)=O)cc1)c1csc(Nc2ccccc2)n1	-	-	-	74	-	-
O=C(NCc1ccccn1)Nc1ccccc1C(F)(F)F	-	-	-	-	-	-
CSCCC(NS(=O)(=O)c1ccc2c(c1)OCCO2)C(=O)N(C)Cc1ccccc1F (configuration not stated)	.	-	-	-	55.2	-
Cc1ccc(/C=N\NC(=O)CNC(=O)C23CC4CC(CC(C4)C2)C3)o1	-	-	-	-	-	-
CCOC(=O)Cc1cnc(NC(=O)CSc2nc(N)cc(N)n2)s1	-	-	-	-	-	-
Cc1c(N=Cc2nc3ccccc3n2C)c(=O)n(-c2ccccc2)n1C	-	-	-	-	-	-
COc1ccccc1-c1c(C)nn2c(N3CCN(c4ccccc4OC)CC3)cc(C)nc12	-	-	-	-	-	67.9
COc1ccc(C(=O)O/N=C(\N)Cc2ccc(Cl)cc2)cc1OC	-	-	-	-	-	-
CCCCC[C@H](O)/C=C/[C@H]1CCC(=O)[C@@H]1CCCCCCC(=O)N1CCCCC1CO (some centres not stated)	-	-	.	-	71.3	-
O=C(OCc1ccccc1)N1CCC2CC1c1ccc(N3CCN(Cc4ccccc4)CC3)cc12 (configuration not stated)	.	-	.	.	-	.
O=C(O)C1=C[C@@H](c2ccccc2)C[C@@H](OCc2ccc(CO)cc2)O1	-	-	-13	-	-	-
O=C(Nc1ccccc1)c1ccccc1OCc1cccc([N+](=O)[O-])c1	-	-	-	-	-	53.3
Cc1ccnc(NC(=O)C2CCN(S(=O)(=O)c3ccc4c(c3)CC(C)N4C(=O)C3CCC3)CC2)c1 (configuration not stated)	25	-	-	-	-	-
CCOC(=O)c1[nH]c2ccccc2c1NC(=O)Nc1ccc(OC)cc1	-	-	-	-	-	85
O=C1NC(=S)NC1=Cc1ccccc1O	.	47	-	-	-	-
SMILES	ANO1 block	TAAR1 ag	TMEM16A act	CRFBP-R2 agonist	TAAR1 antag	CRFBP-R2 block
O=C(c1ccc([N+](=O)[O-])cc1[N+](=O)[O-])n1cnc2ccccc21	-	-	-	-	52	-
O=C(NCc1ccccc1CN1CCCC1)c1cccc(S(=O)(=O)N2CCOCC2)c1	.	-	-	-	-	-
CCc1nc2ccc(C(=O)NC3CCN(Cc4ccccc4)CC3)cn2c1N(CC)Cc1cccc(Br)c1	.	-	.	.	-	.
COc1ccc2nc(-c3ccc(CN4CCC5(CC4)CNc4ccccc45)cc3)c(-c3ccccc3)nc2c1	.	-	.	.	-	.
CCN(CC)S(=O)(=O)c1ccc2oc(C(=O)NCCN3CCOCC3)c(C)c2c1	-	-	-	-	-	-
Cc1c(Cl)cccc1N1C(=O)c2ccccc2C1=O	-	-	-	-	-	50.7
N#Cc1ccccc1NC(=O)C(=O)NCCCN1CCCC1=O	-	-	-	-	-	-
CC(C)N(C(=O)C[n+]1ccsc1N)c1ccccc1	-	-	-	-	-	59
S=C(NCc1ccco1)N1CCN(c2nc(-c3ccccc3)cs2)CC1	-	-	-	-	-	-
CCOC(=O)C1CCCN(C2CC(=O)N(c3ccccc3)C2=O)C1 (configuration not stated)	-	-	-	-	-	66.8
CC(C)(C)c1cc(CCC(=O)NNC(=S)NC(=O)c2ccccc2)cc(C(C)(C)C)c1O	100	.	-6.1	158	.	-
CCCNC(=O)c1ccc(N2CCC3(CC2)CC(c2ccccc2)=NO3)c([N+](=O)[O-])c1	-	-	-	-	-	-
CC(=O)NCCNc1nc(NCC2CC2)nc2cc(-c3ccccc3)sc12	.	-	.	.	-	.
COc1ccccc1CCNC(=O)C(=O)NCC1OCCN1S(=O)(=O)c1cc(F)ccc1F (configuration not stated)	-	37.6	-	-	-	-
CC(Oc1ccccc1)C(=O)N=C1SC2CS(=O)(=O)CC2N1CCc1ccccc1 (configuration not stated)	-	-	-	-	-	-
CC(=O)N1CCc2cc(S(=O)(=O)Nc3cccc(C(F)(F)F)c3)ccc21	25	-	-	-	-	-
CN1C(=O)/C(=C/c2cn(CC(=O)N3CCCCC3)c3ccccc23)NC1=S	-	-	-6.2	-	-	-
CC(C)C(NS(=O)(=O)c1ccc2c(c1)oc(=O)n2C)C(=O)N1CCN(C2CCCCC2)CC1 (configuration not stated)	-	.	-	-	.	57.7
Cc1ccc(CNC(=O)c2oc3ccc(S(=O)(=O)N4CCC5(CC4)OCCO5)cc3c2C)cc1	-	-	-	-	57.4	-
Cc1ccc(C2=NN(CCC(=O)NC3CCCC3)C(=O)CC2)cc1	-	-	-	-	-	-

High-throughput results from PubChem.
